In the library only some 2.9% were active in any assay of this set; here they are far more common.
MEKK3 PB1 HTS: raises or lowers MEK5 binding to the human MEKK3 PB1 domain | 290,000 tested, 1.4% active | bead-based flow cytometry, Alexa488-MEK5 binding to MEKK3; actives lie on both sides; 0 = blocked by unlabeled MEK5, 100 = vehicle | AID 1529 | binding response (% of control), % at 10 µM;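 active = binding response more than 3 SD above or below the average of its plate-row segment, actives on both sides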;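 also: Alexa488 bead fluorescence after subtracting the streptavidin-only scavenger bead signal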
Dynein cargo inh: dynein cargo transport inhibition | 3617.4 mouse cells, GR-EGFP nuclear translocation imaging; test concentration mostly 20 µM; stimulated with dexamethasone, 1 µM; stronger effect = lower value | 220,000 tested, 0.47% active | z-score, hits read low;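 active = plate z-score of nuclear minus cytoplasmic receptor signal below a set negative limit, without overly bright fluorescence or cell loss, cut at about -3.5 in these data, passing the limit was not always enough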;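 also: z-score of nuclear minus cytoplasmic ring GR-EGFP intensity difference per well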
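medium = tetracycline-free induction medium containing charcoal-stripped FBS | probe or stimulus = dexamethasone, 1.0 µM final | timing = 48 h induction, then 1 h compound, then 30 min agonist, 37 °C | detection = automated 10x imaging of fixed Hoechst-stained cells | read-out basis = nuclear versus cytoplasmic GR-EGFP signal, averaged per well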
Beta2AR agonist: human beta-2 adrenergic receptor agonism by FAP. P07550. Am2.2-beta2AR cells, FAP receptor internalization, flow cytometry. response, % (test concentration not listed). 340,000 tested, 0.43% active. AID 504454;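 active = response above a set limit, near 3 SD of response in nonfluorescent compounds, cut at about 42% in these data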
Target sequence (P07550 whole entry, looked up): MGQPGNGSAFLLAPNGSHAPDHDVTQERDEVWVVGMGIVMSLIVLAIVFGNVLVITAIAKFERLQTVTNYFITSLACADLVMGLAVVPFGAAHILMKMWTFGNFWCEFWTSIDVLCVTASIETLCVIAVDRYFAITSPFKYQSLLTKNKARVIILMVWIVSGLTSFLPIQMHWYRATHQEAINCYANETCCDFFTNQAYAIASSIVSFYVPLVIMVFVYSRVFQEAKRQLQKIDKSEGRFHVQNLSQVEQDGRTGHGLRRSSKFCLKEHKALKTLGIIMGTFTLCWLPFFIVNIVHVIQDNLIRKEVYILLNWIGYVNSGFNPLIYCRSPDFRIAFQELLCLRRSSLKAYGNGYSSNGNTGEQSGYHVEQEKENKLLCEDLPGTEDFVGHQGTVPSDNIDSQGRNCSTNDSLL
MEKK2wt PB1 HTS: raises or lowers MEK5 binding to wildtype human MEKK2 PB1 domain; Q9Y2U5; bead flow cytometry, Alexa488-MEK5 binding to MEKK2 WT; actives lie on both sides; binding response (% of control), % at 10 µM; 290,000 tested, 1.1% active; AID 1531; in the data active = binding response below about 67% or above about 130%
ATG4B inh: ATG4B (human) cysteine protease inhibition | Q9Y4P1 | ATG4B cleavage of LC3-PLA2, NBD-HPC fluorescence, 1 h | inhibition, % at 8.33 µM | 340,000 tested, 0.51% active | AID 504462; in the data active = inhibition above about 40%
MEKK2mut PB1 HTS: signal of MEK5 binding to mutant human MEKK2 PB1 domain; bead flow cytometry, Alexa488-MEK5 binding to MEKK2 mutant; percent response, % at 10 µM; 290,000 tested, 0.35% active; in the data active = percent response above about 24%, passing the limit was not always enough
MEKK2wt confirm: raises or lowers MEK5 binding to wildtype human MEKK2, retest | binding response (% of control), % at 10 µM | shares compounds with MEKK3 PB1 HTS | bead flow cytometry, Alexa488-MEK5 binding to MEKK2 WT; actives lie on both sides | 5,900 tested, 2.4% active; in the data active = binding response below about 16% or above about 210%; inactive = in between
MEKK2mut-MEK5: signal of MEK5 binding to mutant human MEKK2, retest; percent response, % at 10 µM; AID 1893; shares compounds with MEKK3 PB1 HTS; 5,900 tested, 2% active; bead flow cytometry, Alexa488-MEK5 binding to MEKK2 mutant; in the data active = percent response mostly above about 71%, no sharp cut-off; inactive = mostly below about 38%;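 also: higher means compound restores mutant binding toward wildtype level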
MEKK3-MEK5 inh: MEKK3-MEK5 PB1 inhibition, single concentration confirmation. bead flow cytometry, Alexa488-MEK5 binding to MEKK3; stronger effect = lower value. 5,900 tested, 1.8% active. shares compounds with MEKK3 PB1 HTS. binding response (% of control), % at 10 µM;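 active = binding response below 72% of control, or above a set upper limit, though filed actives all read lower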;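 also: 100% = DMSO only wells and 0% = binding blocked by excess unlabeled MEK5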
Starred values were filed as active, the others as inactive; [ ] = dose if it differs, or a comment.

CSc1cccc(NC(=S)NN(C)C)c1 was read as MEKK3 PB1 HTS 68.0*[inhibitor], Dynein cargo inh -0.206, Beta2AR agonist -2.0, MEKK2wt PB1 HTS 60.0*[inhibitor], ATG4B inh -1.1, MEKK2mut PB1 HTS -34.0, MEKK2wt confirm 114.0, MEKK2mut-MEK5 4.0 and MEKK3-MEK5 inh 106.0.
Cc1ccc(NC(=O)CSc2ccc(-c3ccc4c(c3)OCO4)nn2)cc1F was read as MEKK3 PB1 HTS 132.0*, Dynein cargo inh -0.0977, Beta2AR agonist 4.1, MEKK2wt PB1 HTS 101.0, ATG4B inh 6.8, MEKK2mut PB1 HTS 0.0, MEKK2wt confirm 107.0, MEKK2mut-MEK5 10.0 and MEKK3-MEK5 inh 109.0.
`CC(=O)Oc1ccc(C(=O)Cc2ccc3ccccc3n2)c(O)c1C` gave MEKK3 PB1 HTS 135.0*, Dynein cargo inh -0.547, Beta2AR agonist 5.0, MEKK2wt PB1 HTS 105.0, ATG4B inh -3.1, MEKK2mut PB1 HTS 7.0, MEKK2wt confirm 110.0, MEKK2mut-MEK5 3.0 and MEKK3-MEK5 inh 108.0.
CCN1C(=O)/C(=c2\sc3nc(=O)c(Cc4ccccc4)nn3c2=O)c2ccccc21 was read as MEKK3 PB1 HTS 123.0, Dynein cargo inh -0.597, Beta2AR agonist 5.7, MEKK2wt PB1 HTS 109.0, ATG4B inh -12.9 and MEKK2mut PB1 HTS 26.0.
For COc1ccc(-c2nc(SC(CC(=O)NCc3ccccc3)c3ccc(OC)c(OC)c3)n[nH]2)cc1 (stereo not drawn) the results were MEKK3 PB1 HTS 128.0*, Dynein cargo inh -0.479, Beta2AR agonist 3.0, MEKK2wt PB1 HTS 101.0, ATG4B inh -23.9, MEKK2mut PB1 HTS 0.0, MEKK2wt confirm 94.0, MEKK2mut-MEK5 -9.0 and MEKK3-MEK5 inh 94.0.
Screening O=C(NCc1ccc(Cl)cc1)C(=O)NCC1OCCN1C(=O)c1cccs1 (stereo not drawn) returned MEKK3 PB1 HTS 153.0*, Dynein cargo inh 0.0946, Beta2AR agonist -6.8, MEKK2wt PB1 HTS 111.0, ATG4B inh 4.6, MEKK2mut PB1 HTS 1.0, MEKK2wt confirm 102.0, MEKK2mut-MEK5 3.0 and MEKK3-MEK5 inh 99.0.
CC(=O)N1CCN(S(=O)(=O)c2cccc(C(=O)OCc3cccc(F)c3)c2)CC1 was read as Beta2AR agonist -0.5 and ATG4B inh -10.5.
Screening COc1ccc(N2C(=O)/C(=C/c3cccs3)NC2=S)cc1 returned MEKK3 PB1 HTS 141.0*, Dynein cargo inh -0.264, Beta2AR agonist -4.1, MEKK2wt PB1 HTS 104.0, ATG4B inh -9.8, MEKK2mut PB1 HTS 0.0, MEKK2wt confirm 105.0, MEKK2mut-MEK5 2.0 and MEKK3-MEK5 inh 105.0.
Screening O=S(=O)(c1cccc(Cl)c1)N1CN(CC2CCCO2)c2nc3ccccc3nc21 (stereo not drawn) returned MEKK3 PB1 HTS 99.0, Beta2AR agonist 1.9, MEKK2wt PB1 HTS 99.0, ATG4B inh -2.3 and MEKK2mut PB1 HTS -1.0.
Screening Cc1ccc(OCC(=O)N(C)CC(=O)Nc2ccccc2Cl)c([N+](=O)[O-])n1 returned Beta2AR agonist -3.9 and ATG4B inh -0.1.
For Cc1ccc(-c2csc3nc(C)n(N)c(=O)c23)cc1 the results were MEKK3 PB1 HTS 104.0, Dynein cargo inh -0.869, Beta2AR agonist 3.1, MEKK2wt PB1 HTS 104.0, ATG4B inh -5.6 and MEKK2mut PB1 HTS -1.0.
Screening CCc1ccc(OCC2c3cc(OC)c(OC)cc3CCN2C(=S)NC)cc1 (stereo not drawn) returned MEKK3 PB1 HTS 134.0*, Dynein cargo inh 1.09, Beta2AR agonist 2.2, MEKK2wt PB1 HTS 117.0, ATG4B inh -21.2, MEKK2mut PB1 HTS 0.0, MEKK2wt confirm 102.0, MEKK2mut-MEK5 7.0 and MEKK3-MEK5 inh 102.0.
`CCOC(=O)CCC(=O)NCc1ccc2[nH]c(C)cc2c1` gave MEKK3 PB1 HTS 82.0*[inhibitor], Dynein cargo inh 0.247, Beta2AR agonist 0.1, MEKK2wt PB1 HTS 81.0, ATG4B inh -0.5, MEKK2mut PB1 HTS -5.0, MEKK2wt confirm 94.0, MEKK2mut-MEK5 0.0 and MEKK3-MEK5 inh 100.0.
Screening O=C(Nc1ccc(Cl)cc1Cl)c1ccc2c(c1)OCCO2 returned Beta2AR agonist -1.9 and ATG4B inh -4.6.
O=c1oc2ccccc2c(Nc2ccc3ncccc3c2)c1[N+](=O)[O-] was read as MEKK3 PB1 HTS 147.0*, Dynein cargo inh -0.348, Beta2AR agonist 8.4, MEKK2wt PB1 HTS 109.0, ATG4B inh 4.1, MEKK2mut PB1 HTS 1.0, MEKK2wt confirm 97.0, MEKK2mut-MEK5 -3.0 and MEKK3-MEK5 inh 99.0.
COc1cc(C(C)=O)ccc1OCCCOc1cccc2cccnc12 was read as MEKK3 PB1 HTS 105.0, Beta2AR agonist 2.8, MEKK2wt PB1 HTS 106.0, ATG4B inh -1.9 and MEKK2mut PB1 HTS 8.0.
`CC1(C)CC(=O)C(C2C3=C(CC(C)(C)CC3=O)Oc3ccccc32)C(=O)C1` (stereo not drawn) gave MEKK3 PB1 HTS 78.0, Dynein cargo inh -1.11, Beta2AR agonist 9.1, MEKK2wt PB1 HTS 84.0, ATG4B inh 1.4 and MEKK2mut PB1 HTS -29.0.
Screening CC(C)c1ccc(N2C(=O)/C(=C/N(C)C)SC2=S)cc1 returned MEKK3 PB1 HTS 100.0, Dynein cargo inh 7.22, Beta2AR agonist -26.2, MEKK2wt PB1 HTS 62.0*[inhibitor], ATG4B inh 22.5, MEKK2mut PB1 HTS 6.0, MEKK2wt confirm 85.0, MEKK2mut-MEK5 -10.0 and MEKK3-MEK5 inh 88.0.
COc1ccc2c3c(cccc13)C(=O)CC2 was read as MEKK3 PB1 HTS 94.0, Beta2AR agonist 9.9, MEKK2wt PB1 HTS 90.0, ATG4B inh -68.0 and MEKK2mut PB1 HTS -5.0.
`CCNc1ccc(Br)cc(C(=O)/C=C/c2ccc(Cl)cc2)c1=O` gave MEKK3 PB1 HTS 88.0, Dynein cargo inh -2.49, Beta2AR agonist 11.3, MEKK2wt PB1 HTS 72.0, ATG4B inh 22.5 and MEKK2mut PB1 HTS -5.0.
COc1ccc(C(=O)NCC(=O)OCC(=O)NCCC2=CCCCC2)cc1 was read as MEKK3 PB1 HTS 100.0, Dynein cargo inh 0.694, Beta2AR agonist 0.8, MEKK2wt PB1 HTS 96.0, ATG4B inh -9.9 and MEKK2mut PB1 HTS -3.0.

Screens as filed in PubChem BioAssay.
